Lmaj promast: reduces viability of Leishmania major promastigotes | 9% of 200,000 active | inhibition, % at 10 µM | resazurin fluorescence viability; in the data active means inhibition above about 50%;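 further: promastigotes grown with compound for 44 hours at 28 °C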
HCT116 bCat-KO: beta-catenin-lacking colon tumor cell growth suppression; HCT116 beta-catenin knockout viability, CellTiter-Glo, 60 h; active compounds read low; viability, % at 10 µM; 1.5% of 140,000 active; AID 818;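 active means viability at or under a set limit, the compound median less 4 SD, cut at about 6% in these data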;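 further: 0% = Hyamine 1622 control at 20 µM and 100% = untreated cell control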
PTEN del growth: PTEN-deleted cell growth suppression. HCT116 PTEN-null viability, CellTiter-Glo, 60 h; active compounds read low. AID 827. 1.2% of 140,000 active. viability, % at 10 µM;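 active means viability at or below a set limit, 4 SD under the median of all tested compounds, cut at about 3.7% in these data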;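 further: PTEN knockout HCT116 line with beta catenin targeted HCT116 as companion control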
PMI act hi M6P: activators of human phosphomannose isomerase at near-saturating mannose 6-phosphate; P34949; 0.34% of 190,000 active; coupled PMI enzyme assay, resazurin fluorescence, 20 min; active compounds read high; 1 = untreated enzyme, 0 = substrate-free blank; activation factor at 20 µM;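 active means activation factor of 2 or more at 20 µM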
Target sequence (P34949 whole entry, looked up): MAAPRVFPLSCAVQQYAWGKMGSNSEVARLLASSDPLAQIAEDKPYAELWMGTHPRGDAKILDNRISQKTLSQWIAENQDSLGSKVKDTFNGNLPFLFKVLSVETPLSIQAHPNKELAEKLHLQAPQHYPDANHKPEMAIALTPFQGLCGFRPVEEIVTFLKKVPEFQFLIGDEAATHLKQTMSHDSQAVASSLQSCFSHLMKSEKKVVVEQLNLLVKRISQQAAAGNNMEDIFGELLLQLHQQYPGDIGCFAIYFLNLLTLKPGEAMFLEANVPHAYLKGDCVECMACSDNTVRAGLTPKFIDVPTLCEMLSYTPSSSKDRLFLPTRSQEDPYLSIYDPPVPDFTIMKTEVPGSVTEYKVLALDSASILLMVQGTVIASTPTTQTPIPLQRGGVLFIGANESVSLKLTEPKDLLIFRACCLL
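Technique: Diaphorase-driven resazurin-to-resorufin fluorescence, excitation 544, emission 590 nm | Assay system: Human PMI in coupled enzyme assay | Times: Enzyme reaction with compound 20 min at room temperature | Medium: HEPES-buffered pH 7.4 with magnesium and detergent | Reagent: Mannose-6-phosphate 1.0 mM (near-saturating) plus 0.22 mM NADP+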
PMI act: activators of human phosphomannose isomerase; 0.005% of 190,000 active; purified human PMI, coupled resazurin fluorescence, 20 min; active compounds read high; 1 = vehicle control, 0 substrate-free wells; activation factor at 20 µM; P34949;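 active means activation factor of 2 or more at 20 µM, relative to plate controls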
An asterisk follows results filed as active; . = not tested or not shown. This is a sample that favours compounds with a hit; in the whole collection about 9.6% have one here.

SMILES	Lmaj promast	HCT116 bCat-KO	PTEN del growth	PMI act hi M6P	PMI act
O=C(c1ccc(Cl)cc1)c1cnc2ccccn12	-9	97	87	1.1	1.1
COc1ccc(NC(=O)NC23CC4(C)CC(C)(CC(C)(C4)C2)C3)cc1	95*	37	28	1	0.9
COc1ccc(NC(C)C(=O)Nc2ccc(C#N)cc2)cc1Cl (configuration not stated)	6	83	70	1	1
COc1ccc(/C=C/C(=O)c2ccc[nH]2)c(OC)c1OC	0	83	89	1	1.1
Cc1ccc2nc(NC(=O)c3cccc(-c4cc5ccccc5oc4=O)c3)sc2c1	-2	3.0*	2.2*	1	1.1
COCCN(C(=O)CNC(=O)c1ccco1)C(C(=O)NC1CCCCC1)c1cccs1 (configuration not stated)	33	97	96	0.8	0.9
COCCNC(=O)C(=O)NNC(=O)c1ccccc1OC	-3	.	.	0.9	1
Cc1[nH][nH]c(=O)c1C(c1ccc(-c2ccc(Cl)c(Cl)c2)o1)c1c(C)[nH][nH]c1=O	100*	49	43	1.5	1.2
CCCOC(=O)Nc1sc2c(c1C(N)=O)CCCC2	-3	.	.	1	1
CSc1cccc(CN2CCC(CO)(Cc3cccc(C(F)(F)F)c3)CC2)c1	81*	.	.	0.9	0.9
COc1ccccc1C(=O)N1CCN(C2CCN(Cc3ccccc3)CC2)CC1	91*	94	90	1	1
CS/C(=N\N(C)C(N)=O)c1ccccc1	69*	95	94	1	1
CCc1ccc(-c2cc(C(=O)Nc3c(C)n(C)n(-c4ccccc4)c3=O)c3ccccc3n2)s1	31	57	49	0.9	0.9
Cc1ccc2c(C)nc(N/C(N)=N/S(=O)(=O)c3ccc([N+](=O)[O-])cc3)nc2c1	88*	63	67	1	1
CN(Cc1ccno1)C(=O)CC1C(=O)NCCN1CC(c1ccccc1)c1ccccc1 (configuration not stated)	-3	.	.	0.6	1
CCCCCCCOc1ccc(OC(=O)c2ccncc2)cc1	-1	56	46	1	0.9
OCCNCCCCOc1ccc(OCc2ccccc2)cc1	100*	68	63	1	1
O=C(Nc1ccncc1)C1c2ccccc2Oc2ccccc21	24	93	76	1	1
CCOC(=O)c1c(C)[nH]c(C(=O)COC(=O)CNC(=O)c2ccc(Cl)cc2Cl)c1C	52*	93	100	1.1	1.1
c1ccc(Oc2cccc(CN3CCCCC3)c2)cc1	100*	92	88	1.1	1.1
COc1ccc(NC(=O)CNC(=O)c2cccs2)cc1Cl	1	.	.	1	0.9
CN(Cc1ccccc1)S(=O)(=O)c1ccc(OCC(=O)Nc2cccc([N+](=O)[O-])c2)cc1	-6	92	91	1	1
S=C(Nc1ccccc1Cl)N(Cc1cccnc1)Cc1ccco1	95*	.	.	0.9	1
Cc1ccc(S(=O)(=O)n2c(=O)oc3ccccc32)cc1	0	.	.	0.9	1
O=S(=O)(Nc1cccc2c1CCCC2)c1ccc(Cl)cc1	-3	78	91	0.6	0.7
SMILES	Lmaj promast	HCT116 bCat-KO	PTEN del growth	PMI act hi M6P	PMI act
Cc1ccccc1N1C(=O)C(Oc2ccc(Cl)cc2)C1CNC(C)(C)C (configuration not stated)	87*	61	58	1.1	0.9
CCOc1ccc(NC(=O)c2ccc(NC(=S)NC3CCCCC3)cc2)cc1	10	.	.	0.5	1
COc1ccc(CNCCNC(=O)c2cccs2)cc1OC	-3	.	.	0.9	0.9
COc1ccc(C(NC(=O)C(C)C)c2c(O)ccc3ccccc23)cc1OC (configuration not stated)	99*	94	95	0.7	0.8
CCn1cc(C(=O)Nc2ccc(OC)c(S(=O)(=O)N3CCCCC3)c2)c(=O)c2ccc(C)nc21	67*	87	101	1.2	1
O=C(CCN1CCC(c2ccccc2)C1)c1ccc2c(c1)OCCO2 (configuration not stated)	101*	54	25	0.6	0.5
CC(=O)C(Cc1ccccc1)NC(=O)CN1CCN(Cc2ccccc2)CC1 (configuration not stated)	65*	.	.	1	1.1
COc1ccc(Cl)cc1NC(=O)CCNC(=O)OCc1ccccc1	-2	.	.	0.9	1
NC(=O)C1(N2CCCCC2)CCN(C(=S)Nc2ccc(F)c(Cl)c2)CC1	0	.	.	1	0.9
CCCCN(CC)Cc1ccc(CNC(=S)Nc2ccccc2F)o1	6	.	.	1	1.1
COc1ccc(S(=O)(=O)N2CCN(C3CCN(Cc4ccccc4)CC3)CC2)cc1	94*	84	94	0.9	1
O=C(COC(=O)c1ccc2[nH]c3c(c2c1)CCCC3)Nc1ccccc1	88*	79	82	1	1
Cc1ccc(/C(N)=N/OC(=O)N2CCOCC2)cc1	23	71	64	0.9	1
Cc1ccc(-c2[nH]ncc2/C=N/n2c(COc3ccccc3)nc3ccccc3c2=O)cc1	41	1.6*	1.9*	0.9	0.8
CNC(=S)N1N=C(c2ccc(C)cc2)CC1c1ccc(N(C)C)cc1 (configuration not stated)	8	.	.	0.9	1
COc1cccc(C2CC(c3cccc(OC)c3)n3nc(N)nc3N2)c1 (configuration not stated)	-11	100	110	0.9	0.9
CCOc1ccc(NS(=O)(=O)c2cc(NC(=O)c3cccc(C)c3)ccc2Cl)cc1	99*	14	10	0.8	0.8
Cc1nn(C(C)C(=O)N2CCOCC2)c(C)c1[N+](=O)[O-] (configuration not stated)	-5	86	98	1.1	1
O=C(Nc1cccc(S(=O)(=O)N2CCOCC2)c1)[C@@H]1CCCN1S(=O)(=O)c1ccc(Cl)cc1	0	94	87	1	1
O=C(CN1C(=O)C2C3C=CC(C4CC34)C2C1=O)OCC(=O)c1ccccc1 (configuration not stated)	22	97	96	0.9	0.9
CCOc1cc(C(=O)Nc2ccncc2)cc(OCC)c1OCC	6	.	.	.	.
Cc1ccc(CNC(=O)CN(c2cccc([N+](=O)[O-])c2)S(C)(=O)=O)cc1	2	.	.	0.9	0.9
CC1=NN(c2nc(-c3ccc(C)cc3)cs2)C(=O)C1N=Nc1cccc(C)c1 (configuration not stated)	86*	87	83	1	1.1
Cc1ccc(NC(=O)C(=O)NCc2ccc(/C=N/NC(=O)c3c(C)nc4ccccn34)o2)cc1	-7	89	88	1	1
COc1ccccc1Sc1nc(-c2ccccn2)ncc1OC	83*	.	.	1	1.1
COc1ccc(C(=O)N2CCCC(c3nc(-c4cccs4)no3)C2)cc1 (configuration not stated)	9	78	77	0.9	1
COC(=O)c1cc2c(ccn2-c2ccc(F)cc2)n1Cc1ccc(OC(C)=O)cc1	93*	56	65	0.9	0.8
